Source: ChEMBL document CHEMBL3102723, “Design, synthesis and anti-inflammatory evaluation of novel 5-benzylidene-3,4-dihalo-furan-2-one derivatives” (Eur J Med Chem, 2014)
Blank lines part the entries; values can stand above or below the molecule they belong to. Calls of active or inactive are those of the source. No cut-off for these calls is given here.

Legend:
[1] = system: RAW264.7; assay: Antiinflammatory activity in mouse RAW264.7 cells assessed as inhibition of LPS-induced TNF-alpha release at 10 uM treated 2 hrs before LPS challenge measured after 6 hrs by ELISA (reference value: 5.9 +/- 0.5 pg/ml); type: functional
[2] = system: RAW264.7; assay: Antiinflammatory activity in mouse RAW264.7 cells assessed as inhibition of LPS-induced IL-6 release at 10 uM treated 2 hrs before LPS challenge measured after 6 hrs by ELISA (reference value: 7.2 +/- 0.9 pg/ml); type: functional
[3] = system: RAW264.7; assay: Antiinflammatory activity in mouse RAW264.7 cells assessed as inhibition of LPS-induced IL-6 release at 10 uM treated 2 hrs before LPS challenge measured by ELISA; type: functional, cell-based; conditions: TDE = time-dependent effect
[4] = Cytotoxicity against mouse RAW264.7 cells assessed as cell viability at 10 uM after 48 hrs by MTT assay relative to control; type: cell-based; conditions: read-out: Activity
Method in brief: (§1)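 MTT assay. RAW264.7 cells at 4 × 10^3 cells/well, cultured 16 h, then exposed to compounds diluted in DMEM for 48 h. MTT (0.5 mg/mL) added for 4 h, formazan dissolved in DMSO, OD570 read. Viability = compound OD570/blank OD570 × 100%, with the medium-only blank set as 100%. Three independent experiments.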

[5] = system: RAW264.7; assay: Antiinflammatory activity in mouse RAW264.7 cells assessed as inhibition of LPS-induced IL-6 release at 10 uM treated 2 hrs before LPS challenge measured after 24 hrs by ELISA (reference value: 45.1 +/- 5.6 pg/ml); type: functional
[6] = system: RAW264.7; assay: Antiinflammatory activity in mouse RAW264.7 cells assessed as inhibition of LPS-induced IL-6 release at 10 uM treated 2 hrs before LPS challenge measured after 12 hrs by ELISA (reference value: 13.9 +/- 2.6 pg/ml); type: functional
[7] = system: RAW264.7; assay: Antiinflammatory activity in mouse RAW264.7 cells assessed as inhibition of LPS-induced TNF-alpha release at 10 uM treated 2 hrs before LPS challenge measured after 24 hrs by ELISA (reference value: 38.3 +/- 3.3 pg/ml); type: functional
[8] = system: RAW264.7; assay: Antiinflammatory activity in mouse RAW264.7 cells assessed as inhibition of LPS-induced TNF-alpha release at 10 uM treated 2 hrs before LPS challenge measured after 12 hrs by ELISA (reference value: 11.8 +/- 1.2 pg/ml); type: functional
[9] = system: RAW264.7; assay: Antiinflammatory activity in mouse RAW264.7 cells assessed as inhibition of LPS-induced nitric oxide release at 10 uM treated 2 hrs before LPS challenge measured after 48 hrs by Griess assay relative to control; type: functional
[10] = system: RAW264.7; assay: Antiinflammatory activity in mouse RAW264.7 cells assessed as inhibition of LPS-induced TNF-alpha release at 10 uM treated 2 hrs before LPS challenge measured by ELISA; type: functional, cell-based; conditions: TDE = time-dependent effect
[11] = biological target: T1, Peroxisome proliferator-activated receptor gamma (Mus musculus) (UniProt P37238); assay: Inhibition of PPARgamma in mouse RAW264.7 cells assessed as inhibition of LPS-induced ERK1/2 phosphorylation at 10 uM after 4 hrs by Western blot analysis in presence of PPARgamma antagonist GW9662; type: cell-based
T1 sequence (whole entry): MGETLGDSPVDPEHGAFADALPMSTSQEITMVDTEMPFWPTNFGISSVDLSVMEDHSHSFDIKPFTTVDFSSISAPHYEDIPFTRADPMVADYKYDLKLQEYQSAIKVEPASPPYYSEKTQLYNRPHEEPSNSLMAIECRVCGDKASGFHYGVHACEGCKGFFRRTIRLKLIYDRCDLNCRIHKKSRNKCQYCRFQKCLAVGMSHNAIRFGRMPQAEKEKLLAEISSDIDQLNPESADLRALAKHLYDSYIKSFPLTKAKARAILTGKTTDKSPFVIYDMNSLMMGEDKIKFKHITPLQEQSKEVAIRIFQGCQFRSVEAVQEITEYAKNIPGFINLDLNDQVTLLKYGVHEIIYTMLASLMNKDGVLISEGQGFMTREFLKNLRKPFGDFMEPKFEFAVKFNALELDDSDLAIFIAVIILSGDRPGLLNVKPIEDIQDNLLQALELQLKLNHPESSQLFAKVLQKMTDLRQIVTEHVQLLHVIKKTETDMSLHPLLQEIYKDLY
Method in brief: (§2)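 RAW264.7 cells at 2 × 10^6 per well, cultured 18 h, then given fresh medium with compounds plus 500 ng/mL LPS for 4 h, with GW9662 at 5 where included. Lysates clarified at 14,000 × g, protein by BCA, equal loads on SDS-PAGE. Blots blocked in 5% milk/TBST, primary antibodies 1:1000 overnight, secondary 1:1000 90 min, ECL detection. Means ± SD (n = 3).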

[12] = biological target: T1, Peroxisome proliferator-activated receptor gamma (Mus musculus); assay: Inhibition of PPARgamma in mouse RAW264.7 cells assessed as inhibition of LPS-induced IkappaBalpha phosphorylation at 10 uM after 4 hrs by Western blot analysis; type: cell-based; method in brief: as §2
[13] = biological target: T1, Peroxisome proliferator-activated receptor gamma (Mus musculus); assay: Inhibition of PPARgamma in mouse RAW264.7 cells assessed as inhibition of LPS-induced NF-kappaB 65 phosphorylation at 10 uM after 4 hrs by Western blot analysis in presence of PPARgamma antagonist GW9662; type: cell-based; method in brief: as §2
[14] = biological target: T1, Peroxisome proliferator-activated receptor gamma (Mus musculus); assay: Inhibition of PPARgamma in mouse RAW264.7 cells assessed as inhibition of LPS-induced JNK phosphorylation at 10 uM after 4 hrs by Western blot analysis in presence of PPARgamma antagonist GW9662; type: cell-based; method in brief: as §2
[15] = biological target: T1, Peroxisome proliferator-activated receptor gamma (Mus musculus); assay: Inhibition of PPARgamma in mouse RAW264.7 cells assessed as inhibition of LPS-induced IkappaBalpha phosphorylation at 10 uM after 4 hrs by Western blot analysis in presence of PPARgamma antagonist GW9662; type: cell-based; method in brief: as §2
[16] = biological target: T1, Peroxisome proliferator-activated receptor gamma (Mus musculus); assay: Inhibition of PPARgamma in mouse RAW264.7 cells assessed as inhibition of LPS-induced p38 MAPK phosphorylation at 10 uM after 4 hrs by Western blot analysis in presence of PPARgamma antagonist GW9662; type: cell-based; method in brief: as §2
[17] = biological target: T1, Peroxisome proliferator-activated receptor gamma (Mus musculus); assay: Inhibition of PPARgamma in mouse RAW264.7 cells assessed as inhibition of LPS-induced p38 MAPK phosphorylation at 10 uM after 4 hrs by Western blot analysis; type: cell-based; method in brief: as §2
[18] = biological target: T1, Peroxisome proliferator-activated receptor gamma (Mus musculus); assay: Inhibition of PPARgamma in mouse RAW264.7 cells assessed as inhibition of LPS-induced NF-kappaB 65 phosphorylation at 10 uM after 4 hrs by Western blot analysis; type: cell-based; method in brief: as §2
[19] = biological target: T1, Peroxisome proliferator-activated receptor gamma (Mus musculus); assay: Inhibition of PPARgamma in mouse RAW264.7 cells assessed as inhibition of LPS-induced ERK1/2 phosphorylation at 10 uM after 4 hrs by Western blot analysis; type: cell-based; method in brief: as §2
[20] = biological target: T1, Peroxisome proliferator-activated receptor gamma (Mus musculus); assay: Inhibition of PPARgamma in mouse RAW264.7 cells assessed as inhibition of LPS-induced JNK phosphorylation at 10 uM after 4 hrs by Western blot analysis; type: cell-based; method in brief: as §2
[21] = Cytotoxicity against mouse RAW264.7 cells assessed as cell viability at 5 uM after 48 hrs by MTT assay relative to control; type: cell-based; conditions: read-out: Activity; method in brief: as §1

Compound: CN(CCOc1ccc(CC2SC(=O)NC2=O)cc1)c1ccccn1 (stereo unspecified) [ROSIGLITAZONE]
Activity [1]: 416.9 pg/mL | Activity [2]: 2783.9 pg/mL | inhibition [3]: tde | viability at 48 h, 10 µM [4]: 99.7% | Activity [5]: 8388.6 pg/mL | Activity [6]: 3477.9 pg/mL | Activity [7]: 1293.8 pg/mL | Activity [8]: 631.3 pg/mL | inhibition at 10 µM [9]: 16.7% | inhibition [10]: tde

Compound: Cc1nc(C)c(COc2cccc(/C=C3\SC(=O)NC3=O)c2)nc1C
inhibition at 10 µM [9]: 23.5%

inhibition [11]: inactive | inhibition [12]: Active | inhibition [13]: inactive | inhibition [14]: inactive | inhibition [15]: inactive | inhibition [16]: inactive | inhibition [17]: Active | inhibition [18]: Active | inhibition [19]: Active | inhibition [20]: Active
Compound: CCOc1cc(/C=C2\OC(=O)C(Br)=C2Br)ccc1OCCc1ccc(CC)cn1
Activity [1]: 323.8 pg/mL | Activity [2]: 598.1 pg/mL | inhibition [3]: tde | viability at 48 h, 10 µM [4]: 93.1% | Activity [5]: 2360.2 pg/mL | Activity [6]: 902.2 pg/mL | Activity [7]: 1044.2 pg/mL | Activity [8]: 519.8 pg/mL | inhibition at 10 µM [9]: 80.1% | inhibition [10]: tde

Compound: COc1ccc2c(c1)c(CC(=O)O)c(C)n2C(=O)c1ccc(Cl)cc1 [INDOMETHACIN]
Activity [1]: 366.5 pg/mL | Activity [2]: 2313.5 pg/mL | inhibition [3]: tde | viability at 48 h, 10 µM [4]: 101% | Activity [5]: 7645.9 pg/mL | Activity [6]: 2989.6 pg/mL | Activity [7]: 1242 pg/mL | Activity [8]: 612.6 pg/mL | inhibition at 10 µM [9]: 31.3% | inhibition [10]: tde

Compound: COc1cc(/C=C2\OC(=O)C(Br)=C2Br)ccc1OCc1nc(C)c(C)nc1C
inhibition at 10 µM [9]: 37.2%

Compound: O=C(Nc1ccccc1)c1cc([N+](=O)[O-])ccc1Cl
viability at 48 h, 5 µM [21]: 101%

Compound: COc1cc(/C=C2\SC(=O)NC2=O)ccc1OCc1nc(C)c(C)nc1C
inhibition at 10 µM [9]: 24.9%

Compound: O=C1O/C(=C\c2ccc(OCCc3ccccn3)cc2)C(Br)=C1Br
inhibition at 10 µM [9]: 38%

Compound: CCc1ccc(CCOc2ccc(/C=C3\OC(=O)C(Br)=C3Br)cc2)nc1
inhibition at 10 µM [9]: 43.6%

Compound: Cc1nc(C)c(COc2ccc(/C=C3\OC(=O)C(Br)=C3Br)cc2)nc1C
inhibition at 10 µM [9]: 30.1%

Compound: COc1cc(/C=C2\OC(=O)C(Cl)=C2Cl)ccc1OCc1ccccn1
inhibition at 10 µM [9]: 36.4%

inhibition [11]: inactive | inhibition [12]: Active | inhibition [13]: inactive | inhibition [14]: inactive | inhibition [15]: inactive | inhibition [16]: inactive | inhibition [17]: Active | inhibition [18]: Active | inhibition [19]: Active | inhibition [20]: Active
Compound: CCc1ccc(CCOc2ccc(/C=C3\OC(=O)C(Br)=C3Br)cc2OC)nc1
Activity [1]: 347.1 pg/mL | Activity [2]: 1705.9 pg/mL | inhibition [3]: tde | viability at 48 h, 10 µM [4]: 98.1% | Activity [5]: 6360 pg/mL | Activity [6]: 2528.4 pg/mL | Activity [7]: 1110.5 pg/mL | Activity [8]: 575.6 pg/mL | inhibition at 10 µM [9]: 75.8% | inhibition [10]: tde

Compound: CCc1ccc(CCOc2ccc(/C=C3\OC(=O)C(Cl)=C3Cl)cc2)nc1
inhibition at 10 µM [9]: 40.8%

Compound: COc1cc(/C=C2\OC(=O)C(Br)=C2Br)ccc1OCCc1ccccn1
inhibition at 10 µM [9]: 54.7%

Compound: O=C1O/C(=C\c2ccc(OCc3ccccn3)cc2)C(Br)=C1Br
inhibition at 10 µM [9]: 29.2%

Compound: CCOc1cc(/C=C2\OC(=O)C(Br)=C2Br)ccc1OCCc1ccccn1
inhibition at 10 µM [9]: 62.9%

Compound: O=C1O/C(=C\c2ccc(OCCc3ccccn3)cc2)C(Cl)=C1Cl
inhibition at 10 µM [9]: 20.2%

Compound: CCOc1cc(/C=C2\OC(=O)C(Cl)=C2Cl)ccc1OCCc1ccccn1
inhibition at 10 µM [9]: 50.4%

Compound: O=C1O/C(=C\c2ccc(OCc3ccccn3)cc2)C(Cl)=C1Cl
inhibition at 10 µM [9]: 16.3%

Compound: CCOc1cc(/C=C2\OC(=O)C(Br)=C2Br)ccc1OCc1ccccn1
inhibition at 10 µM [9]: 42.2%

Compound: COc1cc(/C=C2\OC(=O)C(Br)=C2Br)ccc1OCc1ccccn1
inhibition at 10 µM [9]: 33.9%

Compound: CCOc1cc(/C=C2\SC(=O)NC2=O)ccc1OCc1nc(C)c(C)nc1C
inhibition at 10 µM [9]: 30.7%

Compound: CCOc1cc(/C=C2\OC(=O)C(Cl)=C2Cl)ccc1OCc1ccccn1
inhibition at 10 µM [9]: 36.8%

Compound: COc1cc(/C=C2\OC(=O)C(Cl)=C2Cl)ccc1OCCc1ccccn1
inhibition at 10 µM [9]: 38.9%

Compound: Cc1nc(C)c(COc2ccc(/C=C3\SC(=O)NC3=O)cc2)nc1C
inhibition at 10 µM [9]: 19.3%
